Source: PubChem BioAssay
TDP2 absorb: blocks human TDP2 phosphodiesterase activity; O95551; recombinant TDP2, T5PNP hydrolysis, p-nitrophenol absorbance 415 nm; inhibition, % at 12.8 µM; hit rate 0.34% among 370,000;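 active means inhibition above the mean of all tested compounds plus 3 SD, set per campaign, cut at about 25% in these data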;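 further: 0% = DMSO with enzyme and 100% = buffer with substrate but no TDP2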
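Assay system: Recombinant human TDP2 | Quantity: 120 nM TDP2 per well | Incubation: 2 h at 37 °C | Signal: Epi absorbance | Evaluation: Percent inhibition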
PAD4 inh: inhibitors of human PAD4. inhibition, % at 6.36 µM. recombinant PAD4, RCA probe fluorescence polarization. AID 485272. hit rate 0.41% among 330,000. Q9UM07;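 active means percent inhibition above a cutoff equal to the mean of all tested compounds plus 3 SD, cut at about 15% in these data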;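 further: 0% = PAD4 with RCA probe and DMSO and 100% = probe without PAD4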
Apaf1 inhib: human Apaf-1 inhibition; hit rate 0.71% among 330,000; inhibition, % at 20 µM; reconstituted apoptosome caspase-3 activity, DEVD-Rh110 fluorescence; AID 489030; O14727; active means inhibition of at least 40% at 20 µM;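 further: plate controls were DMSO wells for no effect and DEVD-CHO caspase inhibitor wells for full effect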
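Material: biochemical Apaf-1 apoptosome reconstitution. Medium: Hepes buffer, pH 7.5. Also added: cytochrome c activation, bis-DEVD rhodamine 110 substrate. Timing: 30 min compound preincubation, 50 min activation, room temperature. Measured by: rhodamine 110 fluorescence at Ex 480/Em 540 nm.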
GSTO1 counter: GSTO1 inhibition, counter-screen for RBBP9 inhibitors; P78417; recombinant GSTO1, activity-based probe fluorescence polarization; inhibition, % at 5.96 µM; hit rate 1.1% among 300,000; AID 1974;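 active means inhibition above the campaign mean inhibition plus 3 SD, cut at about 35% in these data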;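 further: 0% = GSTO1-1 with DMSO and 100% = wells lacking GSTO1-1 enzyme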
Target sequence (P78417 whole entry, looked up): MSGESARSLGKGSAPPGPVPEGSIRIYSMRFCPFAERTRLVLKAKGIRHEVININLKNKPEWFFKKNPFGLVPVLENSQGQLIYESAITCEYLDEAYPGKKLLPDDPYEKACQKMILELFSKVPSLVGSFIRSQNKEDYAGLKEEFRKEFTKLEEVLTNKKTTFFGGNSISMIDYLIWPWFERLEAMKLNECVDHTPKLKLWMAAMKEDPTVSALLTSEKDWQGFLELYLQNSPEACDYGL
SUMO HTRF inh: SUMOylation inhibition; P63279; HTRF SUMOylation assay, SAE1/SAE2 + UBC9, in vitro; inhibition, % at 35 µM; hit rate 0.36% among 290,000; AID 2006; in the data active means inhibition above about 50%, passing the limit was not always enough
JMJD2C inh: human JMJD2C demethylase inhibition | GST-JMJD2C(1-420) H3K9me3 demethylation, DELFIA europium | Q9H3R0 | inhibition, % at 2.35 µM | hit rate 0.069% among 330,000;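 active means more than half of a compound's replicate wells show inhibition beyond 50%, single wells judged on their own value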;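 further: signal counts dimethyl H3K9 product captured on neutravidin plate; 0% = median of DMSO wells and 100% = 0.3 times that DMSO median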
Target sequence (Q9H3R0 1-420 limits assumed): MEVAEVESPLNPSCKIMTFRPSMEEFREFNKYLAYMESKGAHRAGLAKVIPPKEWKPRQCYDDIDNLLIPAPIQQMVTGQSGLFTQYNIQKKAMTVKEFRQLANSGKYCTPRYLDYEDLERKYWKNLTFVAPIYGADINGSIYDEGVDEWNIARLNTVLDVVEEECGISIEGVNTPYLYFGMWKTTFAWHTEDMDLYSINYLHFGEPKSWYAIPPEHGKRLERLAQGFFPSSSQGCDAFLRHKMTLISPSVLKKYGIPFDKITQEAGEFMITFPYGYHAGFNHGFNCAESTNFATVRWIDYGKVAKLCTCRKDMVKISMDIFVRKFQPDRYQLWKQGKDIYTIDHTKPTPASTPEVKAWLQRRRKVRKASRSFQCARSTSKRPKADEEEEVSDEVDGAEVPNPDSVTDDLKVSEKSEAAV
PAD4 FP conf: PAD4 (human) inhibition, confirmed; hit rate 28% among 1,200; shares compounds with PAD4 inh; AID 488796; recombinant PAD4, RCA probe fluorescence polarization; inhibition, % at 6.36 µM;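 active means mean inhibition across replicates above the hit cutoff set by the earlier primary screen, cut at about 15% in these data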;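 further: inhibitors block active-site labeling by the probe so polarization falls; 0% = PAD4 with probe and DMSO and 100% = probe without PAD4 enzyme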
* hit, by the source's call. In the library only some 1.6% were active in any assay of this set; here they are far more common.

O=C(O)CN1C(=O)/C(=C\c2ccccc2OCc2ccc(Cl)cc2)SC1=S was read as TDP2 absorb -7.3, PAD4 inh 22.4*, Apaf1 inhib 4.8, GSTO1 counter 4.0, SUMO HTRF inh -4.1, JMJD2C inh -13.6 and PAD4 FP conf 1.8.
`CN(Cc1ccccc1)C(=O)OCc1cn(Cc2ccc(F)c(F)c2)nn1` gave TDP2 absorb 0.9.
Cn1c(=O)oc2cc(S(=O)(=O)NCCC(=O)NC3CCCC3)ccc21 was read as TDP2 absorb 9.2, PAD4 inh 2.5, Apaf1 inhib -13.9, GSTO1 counter 4.2, SUMO HTRF inh -13.3 and JMJD2C inh 4.9.
Screening Cc1nc(SCC(=O)NCc2ccccc2)c2oc3ccccc3c2n1 returned TDP2 absorb -3.8, PAD4 inh 21.5*, Apaf1 inhib 5.3, GSTO1 counter 3.1, SUMO HTRF inh -3.4, JMJD2C inh 2.3 and PAD4 FP conf -5.6.
Screening Cc1cccc(C(=O)N[C@@H]2CC[C@@]34CCCN3C(=O)CCC[C@H]4[C@H]2C)c1 returned TDP2 absorb -7.7.
Screening Cc1ccnc(Sc2ccc([N+](=O)[O-])cc2[N+](=O)[O-])n1 returned TDP2 absorb -0.5, PAD4 inh 22.3*, Apaf1 inhib -3.6, GSTO1 counter 27.5, SUMO HTRF inh 11.0, JMJD2C inh 0.1 and PAD4 FP conf 23.6*.
For O=C(CNc1ccc2ccccc2c1)N/N=C/c1ccc(C(=O)O)cc1 the results were TDP2 absorb -21.4, PAD4 inh -3.5, Apaf1 inhib -5.8, GSTO1 counter -6.5, SUMO HTRF inh 19.3 and JMJD2C inh -16.0.
CC(=O)NC(c1cccs1)c1cc([N+](=O)[O-])c2cccnc2c1O (stereo not drawn) was read as TDP2 absorb -11.5, PAD4 inh 25.5*, GSTO1 counter 28.3, SUMO HTRF inh -8.4, JMJD2C inh -34.6 and PAD4 FP conf 4.0.
Screening O=C1c2cccc3c(O)ccc(c23)C(=O)N1Cc1ccccc1 returned TDP2 absorb -2.8, PAD4 inh 40.0*, Apaf1 inhib -15.6, GSTO1 counter 9.3, SUMO HTRF inh 31.6, JMJD2C inh inactive and PAD4 FP conf 50.2*.
For CCN1C(=O)c2cccc3c(N)ccc(c23)C1=O the results were TDP2 absorb -2.6, PAD4 inh 26.9*, Apaf1 inhib 6.5, GSTO1 counter 11.2, SUMO HTRF inh 26.7, JMJD2C inh 7.6 and PAD4 FP conf 25.5*.
O=C1CCCC(O)=C1N=Nc1c(Cl)cc(C(F)(F)F)cc1Cl was read as TDP2 absorb -3.7, PAD4 inh 85.4*, Apaf1 inhib -6.9, GSTO1 counter 8.3, SUMO HTRF inh 8.3, JMJD2C inh -3.3 and PAD4 FP conf -0.4.
For O=C(O)c1cc(/C=N\O)ccc1OCc1ccccc1 the results were TDP2 absorb 1.3, PAD4 inh 3.3, Apaf1 inhib 3.4, GSTO1 counter -8.9, SUMO HTRF inh -12.1 and JMJD2C inh 10.0.
Screening Cc1cc(C)nc(NC(N)=NCCc2ccccc2)n1 returned TDP2 absorb -1.8.
`COC(=O)[C@]12C[C@H](CC(=O)N3CCOCC3)C(=O)N(Cc3ccco3)C1=C[C@H](C(C)C)O[C@@H]2C1CC1` gave TDP2 absorb -7.3.
For COc1cc(CN2CCC(C(=O)N3CCN(c4ccccc4F)CC3)CC2)cc(OC)c1O the results were TDP2 absorb -2.7, PAD4 inh -2.7, Apaf1 inhib 5.5, GSTO1 counter 7.5, SUMO HTRF inh 2.8 and JMJD2C inh 19.0.
`CCc1cc(=O)oc2c3c(cc(OCC(=O)NCc4ccccn4)c12)OC(C)(C)CC3` gave TDP2 absorb -5.0, PAD4 inh 1.9, Apaf1 inhib 5.6, GSTO1 counter -2.7, SUMO HTRF inh 39.2 and JMJD2C inh 2.8.
OCCN(CCO)c1ccc(C(c2ccc(Cl)cc2)c2ccc(N(CCO)CCO)cc2Cl)c(Cl)c1 was read as TDP2 absorb -2.2, PAD4 inh 15.3*, Apaf1 inhib -9.5, GSTO1 counter 0.1, SUMO HTRF inh -20.2, JMJD2C inh 3.7 and PAD4 FP conf 4.5.
Screening O=C1CCCC(O)=C1N=Nc1ccc(C(=O)O)cc1 returned TDP2 absorb -13.4, PAD4 inh 4.5, Apaf1 inhib -15.4, GSTO1 counter 28.7, SUMO HTRF inh 25.6 and JMJD2C inh -2.5.
Screening CCCCOCCCNC(=O)C[C@H]1C[C@@]2(C(=O)OC)C(=C[C@H](C(C)C)O[C@@H]2C2CC2)N(CCc2ccc(OC)c(OC)c2)C1=O returned TDP2 absorb -8.5.
Screening CCN1C=C(Cc2ccccc2C)C2=C(C1)C(c1ccccc1C)C(C#N)=C(N)O2 (stereo not drawn) returned TDP2 absorb 2.5, PAD4 inh 17.3*, Apaf1 inhib 11.6, GSTO1 counter -8.1, SUMO HTRF inh 6.2, JMJD2C inh 11.3 and PAD4 FP conf 6.8.
Screening Cc1ccc(-c2nn(-c3ccccc3)cc2/C=C2\SC(=S)N(CC(=O)O)C2=O)cc1 returned TDP2 absorb -4.4, PAD4 inh 14.8*, Apaf1 inhib -0.2, GSTO1 counter -4.3, SUMO HTRF inh 7.8, JMJD2C inh 17.7 and PAD4 FP conf 3.5.
Screening COc1ccc(N2C(=O)CSC23C(=O)Nc2ccccc23)cc1 (stereo not drawn) returned TDP2 absorb 1.9, PAD4 inh 15.6*, Apaf1 inhib -3.0, GSTO1 counter -3.4, SUMO HTRF inh -19.4, JMJD2C inh -7.0 and PAD4 FP conf 13.6.
For CCCC/C=C1/[C@@H](CC)N(Cc2ccc(OC)cc2OC)C2=N[C@H](c3ccccc3)CC(=O)N21 the results were TDP2 absorb -9.3.
CCN(C(=O)C(C)N1C(=O)/C(=C/c2ccco2)SC1=S)C1CCS(=O)(=O)C1 (stereo not drawn) was read as TDP2 absorb 0.9, PAD4 inh -0.5, Apaf1 inhib 25.1, GSTO1 counter 30.9, SUMO HTRF inh 37.7 and JMJD2C inh -30.5.
For CCCCC(=O)NC(c1ccc(C(C)C)cc1)c1ccc2cccnc2c1O (stereo not drawn) the results were TDP2 absorb -5.8, PAD4 inh -0.9, Apaf1 inhib -462.6, GSTO1 counter -4.5, SUMO HTRF inh -49.4 and JMJD2C inh 13.0.
For c1ccc2[nH]c(COCc3nc4ccccc4[nH]3)nc2c1 the results were TDP2 absorb 1.3.
For Cc1cc(Cl)ccc1OCC(=O)OCC(=O)c1c(N)n(C)c(=O)n(C)c1=O the results were TDP2 absorb 0.2, PAD4 inh 27.4*, Apaf1 inhib -1.1 and PAD4 FP conf 6.3.
